# Compounds with a hit are over-represented: about 8.7% of the library has one in this group of screens.
# PostGolgi yeast: growth inhibition of a yeast mutant, post-Golgi transport screen; post-Golgi transport phenotypic cell assay; inhibition, % at 10 µM; 0.9% of 98,000 active;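 also: yeast cells grown in 1536-well plates; yeast grown about 18 h at 30C before absorbance read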
# Ecoli tolC: growth inhibitors of E. coli BW25113 tolC mutant | 2.2% of 65,000 active | OD615 | growth inhibition, % at 10 µM (by protocol);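 active = growth inhibition at or above a cutoff equal to the mean over every tested compound plus 3 SD, cut at about 60% in these data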;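 also: growth measured after 20 h incubation at 37 °C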
#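 Test system: tolC-deleted E. coli BW25113; medium: LB with kanamycin 50 µg/mL; compound: single-point testing at 10 µM; incubation: 20 h compound exposure of bacteria at 37 °C; signal: OD at 615 nm; evaluation: growth inhibition in percent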
# Pyk2 oligo antag: blocks oligomerization of human Pyk2 in cells. Q14289. Q293 cells, Pyk2 FERM NanoBiT luminescence; hits give low values. z-score (the deposit names both 25 µM and 10 µM). 0.83% of 99,000 active. AID 1347419;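 active = Z-score of -3 or lower, scaled per plate to the spread of control and sample wells; inactive = z-score above -3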;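 also: negative z-score means lost luminescence so less FERM oligomerization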
# E coli WT exp: growth inhibitors of E. coli BW25113 wild type. growth inhibition, % at 100 µM. AID 710. OD600 absorbance. 0.15% of 98,000 active;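 active = growth inhibition above about 50% at one test dose, limit read from the data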;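 also: growth measured after 20 h incubation at 37 °C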
# Cav3 T inh: inhibitors of human Cav3.2 T-type calcium channel | Cav3.2-expressing cells, Fluo-4 calcium fluorescence FDSS; hits give low values | 4% of 100,000 active | B-score at 10 µM | O95180 | AID 449739;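 active = single-dose well whose peak fluorescence ratio is a statistical outlier from its plate by either plate-standardised score or position-corrected B-score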
# PostGolgi ctrl: yeast control strain growth, post-Golgi counter-screen. AID 738. efflux-deficient yeast background strain, growth absorbance A615, 16 h. inhibition, % at 10 µM. 5% of 98,000 active
# Starred values were filed as active, the others as inactive; · = not tested or not shown. Rule as the data show it, unless noted: active = inhibition above about 30%; inactive = the rest.
SMILES,PostGolgi yeast,Ecoli tolC,Pyk2 oligo antag,E coli WT exp,Cav3 T inh,PostGolgi ctrl
Cc1ccccc1NC(=S)NN1CCN(C)CC1,-2.1,·,0.47,-6.0,-0.0383,5.6
CC(C)CCNC(=O)C1CCCN1C(=O)NC1CCCCC1 (stereo not drawn),·,·,-1.14,·,0.146,·
Cc1ccc(-c2cc(C(=O)Nc3cc(C)on3)c3ccccc3n2)c(C)c1,-0.3,45.8,·,-5.0,0.0341,37.0*
O=C1CCC(/C=C/c2ccccc2)=NN1Cc1ccc(Cl)c(Cl)c1,22.6,·,1.44,-16.0,0.0278,60.2*
Cc1nn(Cc2c(Cl)cccc2Cl)c(C)c1N,·,·,0.26,·,0.596,·
O=C(O)C1CC=CCC1C(=O)Nc1ccc(S(=O)(=O)N2CCCc3ccccc32)cc1 (stereo not drawn),1.9,61.0*,-1.35,5.0,-1.04,5.3
Cc1ccc2nc(N3C(=O)C(O)=C(C(=O)c4ccco4)C3c3cccs3)sc2c1 (stereo not drawn),1.3,·,0.08,-8.0,-3.05*,11.2
CC(=O)Nc1ccc(NC(=O)CSc2nc3ccccc3o2)cc1,·,·,2.85,·,·,·
N#Cc1c(-c2ccccc2)ccnc1Oc1ccccc1,-6.3,·,-1.07,-7.0,0.811,7.8
CCN(CCNC(=O)C1CCCN(Cc2nc(-c3ccc(OC)cc3)oc2C)C1)c1ccccc1 (stereo not drawn),5.8,24.7,-0.22,-2.0,-4.94*,4.9
CCOC(=O)CN1N=C(/C=C/c2ccccc2)CCC1=O,·,·,1.71,·,0.769,·
CC(C)c1nnc(NC(=O)C2CCN(c3nc4ccccc4s3)CC2)s1,5.3,-10.6,0.79,-6.0,-0.434,33.6*
CCOC(=O)c1cc2occc2n1CCCN1C(=O)c2ccccc2C1=O,-2.9,41.1,-0.63,-4.0,-1.39,8.1
CC(C)NC(=O)CSc1nnc(C2CC2)n1-c1ccccc1,-1.6,·,1.14,8.0,0.842,1.4
O=C(CN1CCOCC1)OCCCC1CCCCC1,13.0,-15.9,0.54,4.0,-0.0358,6.9
COCCNC(=O)CN1CCN(C(c2ccccc2)c2ccccc2)CC1,15.2,-14.6,-0.64,-1.0,0.387,9.1
COc1ccc(Cl)cc1NC(=O)NC1CCCCC1,1.8,·,-0.92,-12.0,-1.05,17.8
N#CC1=C(N)Oc2cc3c(cc2C1c1ccc(Cl)cc1)OCO3 (stereo not drawn),-3.8,7.7,-2,-9.0,-0.495,30.0*
O=C(CSc1nc(-c2ccccc2)cs1)N1CCc2ccccc21,7.7,·,-0.1,-2.0,0.631,7.4
CCOc1ccc(NC(=O)CN(C)c2nnnn2-c2ccccc2)cc1OCC,-2.9,3.3,-0.35,0.0,0.46,-1.3
COc1ccc(NC(=S)NNC(=O)OC(C)(C)C)cc1OC,-9.1,·,0.31,5.0,0.0794,-1.6
CC(=O)c1c(C)[nH]c(C(=O)OCC(=O)Nc2cc(C(F)(F)F)ccc2N2CCOCC2)c1C,4.9,36.0,0.96,3.0,-3.53,0.6
COc1ccc(N2CCN(C(c3cccs3)c3nnnn3C3CCCC3)CC2)cc1 (stereo not drawn),13.4,24.5,-2,-7.0,-3.1,78.2*
Cn1c(N/N=C/c2cccs2)cc(=O)n(C)c1=O,0.6,·,-0.95,-3.0,·,35.1*
OC(Cn1cccn1)c1ccccc1 (stereo not drawn),4.6,-7.3,1.19,3.0,-0.339,4.5
SMILES,PostGolgi yeast,Ecoli tolC,Pyk2 oligo antag,E coli WT exp,Cav3 T inh,PostGolgi ctrl
CCn1cc(C(=O)OCC(=O)Nc2cccc(S(=O)(=O)N3CCOCC3)c2)c(=O)c2ccc(C)nc21,-10.9,·,1.84,4.0,-0.692,5.8
C=CCn1c(SCC(=O)N2CC(=O)Nc3ccccc32)nc2scc(-c3cccs3)c2c1=O,-0.3,26.4,-2.11,-17.0,-7.19*,24.8
O=C(C1CCC(Cn2c(=O)[nH]c3ccccc3c2=O)CC1)N1CCN(c2ccccc2)CC1 (stereo not drawn),·,4.2,·,·,·,·
COC(=O)C(C)Oc1ccc(=O)[nH]n1 (stereo not drawn),-4.8,-14.7,0.64,-4.0,0.382,25.5
Cc1ccc(C(=O)NCc2ccco2)cc1Br,8.3,·,-0.04,16.0,-1.71,13.0
CCOC(=O)C1CCN(Cc2cnc(Oc3ccc(Cl)cc3C)s2)CC1,49.4*,·,0.13,2.0,·,16.8
Clc1ccc(CSc2nnc(CNc3cccc(Cl)c3)o2)cc1,16.0,·,0.38,-8.0,·,45.3*
CCCCOn1c(C)c(C(=O)OCC)c2c3no[n+]([O-])c3ccc21,1.5,26.3,0,-8.0,-0.0536,5.0
N#Cc1nc(COc2ccccc2)oc1N1CCCCCC1,-1.9,·,·,7.0,-4*,13.2
O=C(c1ccc(Cl)c(Cl)c1)N1CCC(=O)N(C(COCc2ccccc2)Cc2ccccc2)CC1 (stereo not drawn),·,·,·,·,-5*,·
O=C(O)C1CC=CCC1C(=O)Nc1ccccc1 (stereo not drawn),3.2,·,0.4,-2.0,-0.0209,13.4
COc1ccc(Nc2nnc(SCC(=O)c3cc(C)n(CC4CCCO4)c3C)s2)cc1 (stereo not drawn),3.7,·,0.03,-4.0,-4.29,14.3
Cn1c(CNc2nc(-c3ccccc3)cs2)nnc1SCC(=O)OC1CCCCC1,-0.6,53.2,2,-1.0,-6.11*,9.1
CC/C(=N\NS(C)(=O)=O)c1ccccc1,1.9,·,·,1.0,0.281,3.0
COc1ccc(C(=O)n2ccc(C)n2)cc1Br,-6.8,-2.6,·,3.0,·,5.5
CCC1Oc2ccc(C)cc2N(CC(=O)NCc2cccc(OC)c2)C1=O (stereo not drawn),14.9,7.4,0.64,-8.0,-1.12,32.6*
O=C(Nc1ccccc1N1CCCCC1)c1ccco1,2.0,·,-0.16,11.0,-2.96,33.2*
O=C(OCn1ncc(Br)c(Br)c1=O)c1ccc(F)cc1,106.7*,·,1,18.0,0.211,46.3*
CC(=O)NCCN1C(=O)C2C3c4ccccc4C(c4ccccc43)C2C1=O (stereo not drawn),-3.0,·,1.17,6.0,-0.0439,11.2
C=CCO/N=C(/C)c1c(O)c(CC)c(-c2ccccc2)n(-c2ccccc2)c1=O,·,·,-1.23,·,-7.32*,·
CC(=O)N1c2c(cc(Br)cc2S(=O)(=O)NCc2cccnc2)CC1C (stereo not drawn),-10.3,-3.8,0.21,1.0,·,-4.5
COc1cc(SC#N)ccc1N=Cc1c(C)[nH]n(-c2ccc(Cl)cc2)c1=O,10.1,·,0.09,-7.0,-0.622,31.9*
N#CC1=C(N)OC2=C(C(=O)CCC2)C1c1ccc(OC(=O)N2CCOCC2)cc1 (stereo not drawn),-9.3,-14.4,0.25,3.0,0.637,37.6*
O=C(NC(=S)Nc1ccc(N2CCCCC2)cc1)c1ccco1,-1.0,·,-0.47,4.0,-0.345,4.3

# Bioassay records: PubChem, several laboratories
